Results on one compound are retold here after article PMC7346850 (ACS infectious diseases, 2020).

“Also recorded” adds a separate entry of the source.

Assay [1] deals with chloroquine-resistant P. falciparum Dd2 cells. Description: Antiplasmodial dose-response, cell-based SYBR Green I assay, Dd2. Further details: species or system Plasmodium falciparum. Summed up:
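Chloroquine-resistant P. falciparum Dd2 cultures were tested in dose–response with a cell-based SYBR Green I growth assay to obtain EC50. Each reported value comes from three independent experiments.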

For another assay, the system named is HepG2 cells. The assay is described as follows: Cytotoxicity against HepG2. Format: cell-based. Particulars: Homo sapiens, HepG2, read-out: EC50 HepG2 cells.

In general, EC50 refers to the concentration at which the effect is half-maximal. Consider `COC(=O)[C@@H]1[C@H]2C[C@H]3c4[nH]c5ccccc5c4CCN3C[C@@H]2CC[C@@H]1O` [Y, yohimbine], for which the “antiplasmodial activity (in words)” value in assay [1] (P. falciparum Dd2 cells) was “no antiplasmodial activities; also recorded: no antiplasmodial activity”. Also, the EC50 in assay [1] (Plasmodium falciparum, DD2, read-out: EC50 Dd2 cells) is 76.7 ± 0.74 µM; in the assay on HepG2 cells, greater than 100 µM.
